A short description of data set [1]: (§1) Toxicity in po dosed mouse. In kind it is organism-based. To be noted: in vivo. The method, boiled down:
(§2)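 Acute toxicity was tested in mice given the compound orally. The LD50 was reported in mg/kg or g/kg.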

Data set [2] has as its target Transporter (Rattus norvegicus, UniProt Q63380). Kind of data set: Inhibition of [3H]norepinephrine reuptake at rat brain frontal cortex norepinephrine transporter. It is filed as tissue-based. In outline: (§3)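 Rat frontal cortex synaptosomes prepared at 4 °C: tissue homogenized in ice-cold 0.32 M sucrose, spun at 1500g for 10 min, and the supernatant spun at 20,000g for 30 min. The pellet was resuspended in buffer and protein measured. Synaptosomes were preincubated with compound 5 min at 37 °C, then given 300 nM [3H]-DA or [3H]-NA for 5 min at 37 °C. Uptake was stopped on ice and samples filtered and washed with artificial cerebral fluid before scintillation counting. Active uptake was taken as the 37 °C minus 0 °C difference.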

Data set [3] concerns Mus musculus. Put plainly: Antidepressant activity in po dosed mouse by forced tail suspension assay. In kind it is functional. In outline: (§4)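 Mice received a single oral dose of each isomer; the ED50 (mg/kg) was derived from the forced swimming and tail suspension tests.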
Data set [4] deals with Sodium-dependent dopamine transporter (Rattus norvegicus, UniProt P23977). Put plainly: Inhibition of [3H]dopamine reuptake at rat brain frontal cortex dopamine transporter. In kind it is tissue-based. In outline:
as §3

Data set [5] addresses Sodium-dependent serotonin transporter (Rattus norvegicus, UniProt P31652). Kind of data set: Inhibition of [3H]5HT reuptake at rat brain frontal cortex serotonin transporter. In kind it is tissue-based. In outline:
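Rats were decapitated and the frontal cortex was dissected on ice. The tissue was homogenised in ice-cold 0.32 M sucrose and spun at 1500g for 10 min, then the supernatant at 20,000g for 30 min (4 °C). Synaptosomes were preincubated with compound for 5 min at 37 °C. [3H]-5-HT (300 nM) was added for 5 min at 37 °C. The reaction was stopped on ice, then filtered and counted. Active uptake was taken as the 37 °C minus 0 °C difference.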

Data set [6] concerns Mus musculus. The description is as §1. In kind it is organism-based. To be noted: in vivo. The method, boiled down:
as §2

In data set [7] the test system is Mus musculus. Put plainly: Antidepressant activity in po dosed mouse by forced swimming test. In kind it is functional. In outline: as §4

Structures are written as SMILES. Bounds are passed on as bounds.

These results are taken from ChEMBL document CHEMBL1158499, “Synthesis and antidepressant activity of optical isomers of 2-(4-benzylpiperazin-1-yl)-1-(5-chloro-6-methoxynaphthalen-2-yl) propan-1-ol (SIPI5056)” (Bioorg Med Chem Lett, 2010).

As usually defined, the LD50 is the dose at which mortality reaches 50%. Low values mean greater toxicity, high ones lower toxicity. One may read the IC50 as the concentration at which inhibition is half-maximal. By ED50 is commonly meant the midpoint of the dose-response relation. Read a high ED50 as a need for a large dose.

Sequence of Sodium-dependent serotonin transporter (P31652 whole entry): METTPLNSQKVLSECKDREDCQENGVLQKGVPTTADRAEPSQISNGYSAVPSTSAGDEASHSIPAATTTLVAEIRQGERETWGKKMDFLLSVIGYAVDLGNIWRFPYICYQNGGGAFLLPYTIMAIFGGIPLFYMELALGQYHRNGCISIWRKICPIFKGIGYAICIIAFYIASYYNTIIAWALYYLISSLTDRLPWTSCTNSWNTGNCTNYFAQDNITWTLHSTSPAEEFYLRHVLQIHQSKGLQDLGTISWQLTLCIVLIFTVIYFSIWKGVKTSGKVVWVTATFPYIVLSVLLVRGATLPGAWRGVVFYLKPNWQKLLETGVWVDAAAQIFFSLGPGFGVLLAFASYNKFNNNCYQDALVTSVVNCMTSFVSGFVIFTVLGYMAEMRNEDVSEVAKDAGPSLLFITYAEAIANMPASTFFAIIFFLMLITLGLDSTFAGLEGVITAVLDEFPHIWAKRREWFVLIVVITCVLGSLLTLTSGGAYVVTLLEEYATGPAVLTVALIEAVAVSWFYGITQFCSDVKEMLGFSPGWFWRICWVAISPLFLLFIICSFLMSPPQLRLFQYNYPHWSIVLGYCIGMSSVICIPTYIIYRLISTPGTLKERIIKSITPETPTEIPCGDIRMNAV
Sequence of Transporter (Q63380 whole entry): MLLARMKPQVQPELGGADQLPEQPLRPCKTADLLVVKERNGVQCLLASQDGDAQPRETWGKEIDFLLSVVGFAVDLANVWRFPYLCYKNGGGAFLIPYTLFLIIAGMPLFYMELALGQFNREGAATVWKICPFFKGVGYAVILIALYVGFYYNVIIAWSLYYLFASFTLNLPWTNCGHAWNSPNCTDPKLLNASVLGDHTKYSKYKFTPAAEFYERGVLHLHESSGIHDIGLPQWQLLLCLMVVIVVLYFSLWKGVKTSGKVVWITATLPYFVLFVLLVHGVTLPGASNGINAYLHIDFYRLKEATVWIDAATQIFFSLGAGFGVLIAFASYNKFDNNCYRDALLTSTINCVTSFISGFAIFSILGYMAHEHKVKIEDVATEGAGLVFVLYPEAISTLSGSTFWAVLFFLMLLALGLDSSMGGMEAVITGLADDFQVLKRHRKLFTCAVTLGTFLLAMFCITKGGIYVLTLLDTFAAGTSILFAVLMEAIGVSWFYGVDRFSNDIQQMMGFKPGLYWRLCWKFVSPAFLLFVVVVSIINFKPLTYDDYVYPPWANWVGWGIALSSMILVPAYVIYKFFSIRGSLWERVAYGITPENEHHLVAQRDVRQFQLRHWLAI
Sequence of Sodium-dependent dopamine transporter (P23977 whole entry): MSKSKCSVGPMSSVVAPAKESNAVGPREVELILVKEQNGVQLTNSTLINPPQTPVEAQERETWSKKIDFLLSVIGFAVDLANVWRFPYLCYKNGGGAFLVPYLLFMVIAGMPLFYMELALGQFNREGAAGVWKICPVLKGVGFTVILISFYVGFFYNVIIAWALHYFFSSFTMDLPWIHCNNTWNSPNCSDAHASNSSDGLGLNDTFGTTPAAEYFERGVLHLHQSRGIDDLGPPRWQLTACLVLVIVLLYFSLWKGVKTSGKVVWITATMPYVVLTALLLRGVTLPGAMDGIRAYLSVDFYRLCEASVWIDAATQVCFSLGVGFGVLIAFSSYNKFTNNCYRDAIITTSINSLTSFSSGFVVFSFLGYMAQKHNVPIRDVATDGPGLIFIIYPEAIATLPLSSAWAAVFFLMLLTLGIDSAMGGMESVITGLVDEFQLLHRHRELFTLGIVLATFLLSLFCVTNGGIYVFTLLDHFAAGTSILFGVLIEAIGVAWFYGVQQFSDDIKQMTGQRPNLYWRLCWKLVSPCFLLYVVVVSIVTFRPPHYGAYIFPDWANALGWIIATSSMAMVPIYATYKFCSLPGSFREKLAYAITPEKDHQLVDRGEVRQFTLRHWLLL

As to `COc1ccc2cc([C@@H](O)[C@@H](C)N3CCN(Cc4ccccc4)CC3)ccc2c1Cl`, the LD50 in data set [1] came to 200 mg/kg. The IC50 in data set [2] was 1.25 µM; in data set [4] it was more than 1000 µM; in data set [5], 0.375 µM. Moreover, it took a dose of 24.5 mg/kg to reach the 50% effect level in data set [3] (ED50).

Consider `COc1ccc2cc([C@H](O)[C@H](C)N3CCN(Cc4ccccc4)CC3)ccc2c1Cl`, for which the LD50 in data set [6] was determined as 300 mg/kg. Further, the IC50 in data set [2] is 0.425 µM; in data set [4] it was more than 1000 µM; in data set [5], 0.825 µM. Also, the ED50 in data set [3] was 27.9 mg/kg.

As for `COc1ccc2cc([C@H](O)[C@@H](C)N3CCN(Cc4ccccc4)CC3)ccc2c1Cl`, the LD50 in data set [6] is 1171 mg/kg. The IC50 in data set [2] is 7 µM; in data set [4], 10 µM; in data set [5], 0.548 µM. Moreover, the figures for the ED50 in data set [3] and in data set [7] were 16.5 mg/kg and 24.5 mg/kg, respectively.

As to `COc1ccc2cc([C@@H](O)[C@H](C)N3CCN(Cc4ccccc4)CC3)ccc2c1Cl`, in data set [1], the LD50 stood at 1030 mg/kg. Further, in data set [2], 0.185 µM corresponded to half-maximal inhibition (IC50). This compound returned an ED50 in data set [3] of 12.6 mg/kg.

As for `COc1ccc2cc([C@H](O)[C@H](C)N3CCN(Cc4ccccc4)CC3)ccc2c1Cl` (racemic), the LD50 in data set [6] was more than 1500 mg/kg.

As for `COc1ccc2cc([C@H](O)[C@@H](C)N3CCN(Cc4ccccc4)CC3)ccc2c1Cl` (racemic), in data set [6], the LD50 was more than 220 mg/kg.
